The list is not random: actives were taken first. Their share in the collection is about 3.9%.
HIF act: HIF pathway transcriptional activators, primary screen, cell-based, U2OS HRE-luciferase, luminescence. U2OS HRE-luciferase reporter; normalized: DMSO 0%, desferrioxamine 100%. activation, % at 7.5 µM (by protocol). 0.32% of 300,000 active. AID 1910, 2009;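 active = mean activation of at least 10% of the iron chelator positive control signal, with at least half of replicates also reaching 10%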
ABCB6 inh MLPCN: ABCB6 transporter inhibitors, primary screen, K562-ABCB6 cells, flow cytometry, MLPCN library. 0.19% of 360,000 active. fluorescence ratio to DMSO, % at 10 µM. AID 602162, 2011. ATP-binding cassette sub-family B member 6 (Homo sapiens), Q9NP58. K562-ABCB6 porphyrin accumulation, 1 h; stronger effect = lower value;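 active = fluorescence ratio to DMSO below 75%, the collection mean minus 3 SD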;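 note: signal is porphyrin accumulated inside mitochondria; lower ratio means ABCB6 inhibition with less porphyrin fluorescence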
Target sequence (Q9NP58 whole entry, looked up): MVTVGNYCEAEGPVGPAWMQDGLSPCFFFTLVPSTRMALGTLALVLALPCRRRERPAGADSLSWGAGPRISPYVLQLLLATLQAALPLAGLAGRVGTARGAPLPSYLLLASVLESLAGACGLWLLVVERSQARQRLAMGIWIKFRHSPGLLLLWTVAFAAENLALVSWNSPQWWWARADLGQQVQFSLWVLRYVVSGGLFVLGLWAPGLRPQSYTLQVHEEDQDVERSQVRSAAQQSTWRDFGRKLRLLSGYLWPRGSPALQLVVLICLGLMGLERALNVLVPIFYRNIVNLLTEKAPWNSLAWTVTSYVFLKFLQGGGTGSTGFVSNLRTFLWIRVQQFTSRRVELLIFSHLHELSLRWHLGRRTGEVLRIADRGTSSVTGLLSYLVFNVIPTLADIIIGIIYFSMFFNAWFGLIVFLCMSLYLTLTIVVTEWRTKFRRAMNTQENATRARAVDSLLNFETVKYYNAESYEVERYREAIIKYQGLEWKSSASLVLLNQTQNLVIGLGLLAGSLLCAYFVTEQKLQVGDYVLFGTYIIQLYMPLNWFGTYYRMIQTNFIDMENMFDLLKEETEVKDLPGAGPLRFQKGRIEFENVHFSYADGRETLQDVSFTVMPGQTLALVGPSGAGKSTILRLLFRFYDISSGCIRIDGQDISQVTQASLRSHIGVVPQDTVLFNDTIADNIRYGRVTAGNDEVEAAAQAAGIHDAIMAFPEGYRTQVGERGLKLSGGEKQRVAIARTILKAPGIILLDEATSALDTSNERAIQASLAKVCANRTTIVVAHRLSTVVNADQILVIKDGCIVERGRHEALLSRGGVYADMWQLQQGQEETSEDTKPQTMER
AHR activator: AHR activators, primary screen, cell-based, luminescence, luciferase reporter, human. AHR-responsive luciferase reporter cells. activation, % at 5 µM. 2.5% of 320,000 active. AID 2796, 2010; in the data active = activation above about 47%
SR-BI DiI-HDL act: activators of SR-BI mediated DiI-HDL uptake, primary screen, ldlA[mSR-BI] CHO cells, DiI fluorescence. 3 h; 100 = double the neutral-control signal. activation, % at 12.5 µM. 0.096% of 320,000 active. AID 504775, 2011;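 active = mean replicate activation of at least 60% and every replicate at or above 60%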
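Test system: SR-BI-overexpressing, LDLR-lacking CHO cells; Also added: labelled HDL, 10 µg/mL; Measured by: bottom-read cell fluorescence after medium removal, ex 550/em 595 nm; Timing: 3 h uptake period with compound, 37 °C; Buffer or medium: F12, 0.5% BSA, 25 mM HEPES; Doses: single compound concentration, delivered by pin transfer.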
GAA850 FXN act: FXN promoter activators, primary screen, cell-based, luciferase luminescence, HEK293 lucGAA850; HEK293 lucGAA850 FXN promoter luciferase reporter, 24 h; percent of 10 µM SAHA response; activation, % at 6 µM; 0.56% of 360,000 active; AID 540364, 2011;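 active = activation above the average of all compounds screened plus 3 SD, cutoff fixed separately per campaign, cut at about 7.5% in these data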
SR-BI HDL uptake: inhibitors of SR-BI mediated HDL lipid uptake, primary screen, ldlA[mSR-BI] cells, fluorescence, single point. Scavenger receptor class B member 1 (Mus musculus), Q61009. ldlA[mSR-BI] CHO cells, DiI-HDL uptake fluorescence, 3 h. inhibition, % at 12.5 µM. 0.96% of 320,000 active;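 active = mean replicate inhibition of at least 70% and a set share of replicates each scoring 70 or more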
A number is an active result; n = inactive; x = not tested or not shown.

SMILES | HIF act | ABCB6 inh MLPCN | AHR activator | SR-BI DiI-HDL act | GAA850 FXN act | SR-BI HDL uptake
Nn1cc(-c2ccccc2)nc1SCC(=O)N1CCN(S(=O)(=O)c2ccccc2)CC1 | n | n | 52 | n | n | n
Cc1ccc(CN2CCNC(=O)C2CC(=O)N(C)CCc2ccccc2)cc1 (configuration not stated) | n | n | n | n | n | n
CCOC(=O)c1c(C)[nH]c(C(=O)C(C)Cl)c1C (configuration not stated) | n | n | n | n | n | n
Cc1cc(C)c(NC(=O)COC(=O)Cn2nc(-c3ccccc3)oc2=O)c(C)c1 | x | n | n | n | n | n
CSc1nnc(-c2ccccc2SC)o1 | n | n | n | n | n | n
CCOCCCNc1nc2c([nH]1)c(=O)n(C)c(=O)n2C | n | n | n | n | n | n
CCOC(=O)c1c(-c2cccc([N+](=O)[O-])c2)csc1NC(=O)C1CC1 | n | n | n | n | n | n
O=C(O)C=C1C2CC3CC(C2)CC1C3 | n | n | n | n | n | n
O=NC1=C(c2c(O)[nH]c3ccccc23)CCCC1 | n | n | n | n | n | n
CCOc1ccccc1/C=C/c1onc(C)c1S(=O)(=O)N1CCC(C(=O)N2CCCCCC2)CC1 | n | n | n | n | n | 92.1
CCOc1ccc(-c2noc(-c3cccnc3)n2)cc1OC | n | n | n | n | n | n
COc1ccc(/C=C/C(=O)Nc2cc(=O)n(C)c(=O)n2C)cc1 | n | n | 47 | n | n | n
COC(=O)c1ccc(CSc2nc3c(c(=O)n2-c2ccc(F)cc2)SCC3)o1 | 11 | n | n | n | n | n
COc1ccc(CCNC(=O)c2ccccc2C(=O)NCCc2ccc(OC)cc2)cc1 | n | n | n | n | n | n
O=C(O)c1ccccc1Nc1ccc([N+](=O)[O-])cc1C(=O)O | 14.2 | n | n | n | n | n
COC(=O)c1cc(C(=O)OC)cc(-n2c(C)cc(C(=O)CC#N)c2C)c1 | n | n | n | n | n | 76
COc1ccc(NC(=O)Nc2ccc(OC)c(OC)c2)c([N+](=O)[O-])c1 | n | n | n | n | n | n
CCN(CC)C(=O)CSc1nc2c(c(-c3cccnc3)c1C#N)CCCC2 | n | n | 67 | n | n | n
O=c1c2ccccc2nnn1CSc1ccc2ccccc2n1 | n | n | n | n | n | n
Cc1ccc(Nc2n[nH]c(=S)s2)cc1 | x | n | x | x | n | x
Cc1ccnc(NC(=O)COc2ccc(Cl)cc2)n1 | n | n | n | x | n | x
Cc1oc(-c2ccccc2F)nc1CS(=O)CC(=O)NC1CCCC1 (configuration not stated) | n | n | n | n | n | 85
COc1ccc(/C=c2\s/c(=C/C(=O)c3ccc(C)cc3)[nH]c2=O)cc1OC | n | n | n | n | n | 74
CCc1ccc(/C(C)=N/Nc2cc(Cl)nc(C)n2)cc1 | n | n | n | n | n | 78.6
COc1ccc([N+](=O)[O-])cc1C(=O)Nc1ccc(Cc2ccncc2)cc1 | n | n | 72.0 | n | n | n
Cc1cccc(NC(=O)CN2CCc3cc4c(cc3C2)OCCCO4)c1 | n | n | n | 222 | n | n
O=C(O)COc1ccc(/C=N/NC(=O)c2ccc(-c3csc(Nc4ccc(Cl)cc4)n3)cc2)cc1 | n | n | x | n | n | 74.1
COc1cccc(-c2nn(C)c3sc(C(=O)N4CCN(c5ccccn5)CC4)cc23)c1 | n | n | 58 | n | n | n
CCn1ncc(Br)c1C(=O)Nc1sc2c(c1C(N)=O)CCC2 | n | n | 49 | n | n | n

Screens deposited in PubChem by several laboratories.
